Screening results as filed in PubChem.
This is a sample that favours compounds with a hit; in the whole collection about 1.3% have one here.
HCV core dimer: blocks dimerization of HCV core protein; inhibition, % at 5 µM; TR-FRET GST/Flag-core106 dimerization, 1536-well; actives 0.33% (n = 300,000); AID 1899;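 active = inhibition above the mean of all tested compounds plus 3 SD, set per screening campaign, cut at about 45% in these data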
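Assay system: tagged HCV core106 pair (GST and Flag); medium: KF-containing HEPES buffer, pH 7.45, DTT, CHAPS, BSA; also added: Eu donor and XL665 acceptor anti-tag antibodies; dosing: 5 µM single dose; timing: compound-protein-antibody incubation 4 h at 22.5 °C; signal: TR-FRET 671 and 617 nm emission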
TbMetRS inhib: Trypanosoma brucei MetRS inhibition | purified T. brucei MetRS, ATP depletion, Kinase-Glo luminescence | inhibition, % at 11.9 µM | actives 0.4% (n = 360,000) | AID 624268;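 active = inhibition above a per-plate cutoff of the control wells' mean inhibition plus 3 SD, cut at about 5.5% in these data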;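 note: 0% = DMSO wells median and 100% = median of wells with control inhibitor compound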
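Dosing: 11.9 µM single point; system: parasite MetRS enzyme; technique: luminescence of leftover ATP; times: 15 min enzyme-compound preincubation, 2 h reaction, 10 min detection, 25 °C; replicates: each compound tested once; read-out basis: percent inhibition relative to median high and low control wells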
Lipid droplet: hepatic lipid droplet formation modulation. AID 1656. actives 0.4% (n = 240,000). inhibition, % at 6.5 µM. AML12 mouse hepatocytes, oleate lipid droplets, BODIPY imaging;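 active = lipid droplet intensity inhibited by at least 50%, with more than 500 cells counted; inconclusive = wells with under 300 cells, treated as cytotoxic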
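Material – mouse AML12 hepatocyte cell line, fixed after treatment · Compound dosing – one dose, 6.5 µM compound · Times – compound with oleate, overnight · Measured by – Image-based BODIPY and DAPI two-channel analysis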
NS3 helicase inh: blocks Hepatitis C virus NS3 helicase unwinding | NS3 helicase DNA unwinding, Cy5 molecular beacon fluorescence | inhibition, % at 10.9 µM | actives 0.56% (n = 290,000) | AID 1800;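 active = inhibition above the mean of all tested compounds plus 3 SD, set per campaign, cut at about 35% in these data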;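 note: 0% = DMSO wells and 100% = thioflavine S control wells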
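Compound dosing – single dose, 10.9 µM nominal final, DMSO 0.8% final · System – NS3 helicase fragment of HCV · Buffer or medium – MOPS pH 6.5, MgCl2, DTT, Tween20, BSA · Signal – Cy5 beacon fluorescence read at start and 1 h · Also added – annealed dual-labelled DNA beacon duplex, ATP-started · Schedule – 1 h at 25 °C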
* = called active by the depositor; ? = inconclusive; nt = no result given.

SMILES	HCV core dimer	TbMetRS inhib	Lipid droplet	NS3 helicase inh
CN(CC(=O)Nc1ccc(Cl)cc1)C(=O)CCNC(=O)c1ccc(Cl)cc1	nt	2.7	nt	nt
COc1ccc(NC(=O)C2(C)CCN2C2Cc3ccccc3C2)cc1OC (stereo not drawn)	nt	-0.2	nt	nt
COc1ccc(CCN(C(=S)Nc2ccccc2)C2CC(=O)N(c3ccccc3)C2=O)cc1 (stereo not drawn)	9.8	15.9*	nt	-12.8
Cc1c2cnn(CC(=O)Nc3c(F)c(F)cc(F)c3F)c(=O)c2c(C)n1Cc1ccccc1F	55.3*	-0.1	0.1	17.1
CC(CCc1ccccc1)NC(=O)CCC(=O)N1CCC(C(=O)O)CC1 (stereo not drawn)	-3.3	-0.1	-3.8	12.8
O=C(CN1C(=O)c2ccccc2C1=O)Nc1sc2c(c1C(=O)NCc1ccco1)CCCC2	64.0*	-0.5	nt	12.1
COc1ccc(C)cc1NC(=O)C(Sc1nnc(Nc2cc(C)ccc2OC)s1)c1ccccc1 (stereo not drawn)	9.0	-0.2	73.4*	-12.7
COc1cc(CNCc2ccccn2)ccc1OCc1ccc(Cl)c(Cl)c1	-1.7	-0.8	-7.1	-34.7
COc1ccc(N2Cc3cccc(C(=O)O)c3C2=O)cc1	48.3*	0.6	nt	20.3
Cc1nnc(NC(=O)C2CCN(S(=O)(=O)c3cc([N+](=O)[O-])ccc3Cl)CC2)o1	nt	-0.5	nt	nt
COc1ccc(-c2cc(-c3ccccc3)c(C#N)c(SCC(=O)Nc3ncc(C)s3)n2)cc1	55.5*	0.0	25.3	3.7
Cc1ccc(C)c(N2CCN(C(=O)c3ccc(Cn4c(=S)[nH]c5ccc(N6CCOCC6)cc5c4=O)cc3)CC2)c1	48.2*	-0.4	22.6	8.8
CCOc1ccc(CCNC(=O)c2cc3sccc3n2C)cc1OCC	1.0	-0.7	101.0*	-3.0
Cc1ccc(N2C(=O)[C@@H]3[C@H](C2=O)C2CCCN2[C@@H]3C(=O)c2ccccc2)cc1 (stereo partly drawn)	57.6*	-0.3	6.5	24.1
CC(=O)Nc1ccc(SCC(=O)c2cc(C)n(C)c2C)cc1	2.9	0.1	7.2	-0.8
CC(C)c1ccc(NC(=O)C2(C)Cc3c(-c4ccc(C(N)=O)cc4)ccnc3O2)cc1 (stereo not drawn)	nt	0.1	nt	nt
O=C(CNC(=O)c1ccccc1)NCC(=O)OCc1ccccc1Cl	3.5	-0.1	5.4	7.8
O=C(CCc1nc2ccccc2c(=O)[nH]1)NCC(=O)Nc1ccc(F)c(F)c1	0.7	-0.5	nt	nt
O=C(NCc1cccc(Cl)c1)C1Cc2c(-c3ccccc3Oc3ccccc3)ccnc2O1 (stereo not drawn)	nt	-0.6	nt	nt
CCOc1ccc(C2C(C#N)=C(N)N(c3sc4c(c3C#N)CCCC4)C3=C2C(=O)CCC3)cc1 (stereo not drawn)	55.3*	0.3	nt	2.3
COC(=O)/C=c1/s/c(=C(\C#N)C(=O)NCc2ccco2)n(-c2ccc(C)cc2)c1=O	56.9*	-0.9	nt	20.0
CC(=O)Oc1ccc(C(=O)[C@H]2[C@H]3C(=O)N(c4cccc5ccccc45)C(=O)[C@H]3[C@@H]3C=CC=NN32)cc1	52.1*	-0.2	-1.7	23.6
Cc1cccc(C(=O)N2CCc3cc(-c4nc(NC(=O)CN5CCCC5)sc4C)ccc32)c1	4.0	-1.0	-2.4	-54.1
COc1ccc(CCNC(=O)c2cccs2)cc1OC	-4.2	-0.7	1.8	13.2
O=C(O)CN1C(=O)/C(=C\c2cc(Br)ccc2OCc2ccccc2F)SC1=S	9.2	0.3	-0.9	24.9
SMILES	HCV core dimer	TbMetRS inhib	Lipid droplet	NS3 helicase inh
COCCCNC(=S)NNC(=O)c1ccc(C(C)(C)C)cc1	1.7	-1.0	-0.1	-6.1
Cc1cccc(C(=O)N2CCc3cc(-c4nc(NC(=O)Cn5nnc6ccccc6c5=O)sc4C)ccc32)c1	52.1*	nt	12.9	10.9
Cc1cc(-c2ccc(S(=O)(=O)N3CCCCC3)s2)on1	-1.7	0.0	2.0	-7.8
Cc1cc(C)cc(N2Cc3ccccc3C2)c1	61.6*	-0.9	nt	6.4
Cc1ccc(C)c(/C=C(\C(=O)O)c2ccc(S(=O)(=O)N3CCCCC3)s2)c1	57.1*	-0.1	-5.6	18.7
CCC(=O)OC1(C)C(=O)C=C2C=C(CCCC(=O)OC)OC=C2C1=O (stereo not drawn)	53.3*	-0.4	nt	nt
Cc1ccc(C2C(C#N)=C(N)Oc3c2sc2ccccc32)o1 (stereo not drawn)	80.4*	nt	nt	8.7
CCc1nc2c(OCCOC)cccn2c1N(C)C(=O)c1ccco1	nt	0.1	nt	nt
CSc1ncccc1C(=O)N1CCC1(C)C(=O)NC(C)C (stereo not drawn)	nt	-0.2	nt	nt
N#Cc1cc(N)c(Nc2ccccc2)cc1C#N	-5.7	8.2*	nt	-3.1
CCOC(=O)c1cnn(-c2nc(SC)nc3sc4c(c23)CCC4)c1N	79.9*	-0.9	-0.2	6.4
CCc1nc2ccc(C(=O)N3CCN(c4ccccc4)CC3)cc2nc1CC	7.0	-0.8	7.3	-10.2
N#Cc1ccsc1NC(=O)COc1ccc(-c2nnco2)cc1	96.4*	-2.2	nt	4.3
O=C(C1CCCN(Cc2ccccc2)C1)N1CCc2ccccc2C1 (stereo not drawn)	-9.6	-0.2	15.3	5.2
CCOC(=O)c1c(C)n(-c2ccccc2)c2ccc(OCCN(C)C)cc12	-4.5	-2.2	-9.5	-51.5
Cn1nnnc1Sc1ncnc2scc(-c3ccccc3)c12	65.2*	-0.4	-28.6	1.4
C=CCn1c(C)cc(C(=O)Cn2ncc(Cl)c(Cl)c2=O)c1C	50.7*	0.1	10.5	27.8
O=C(COC(=O)c1ccncc1)Nc1cccc(Cl)c1	46.3*	-1.6	nt	7.3
Nc1nc(-c2ccccc2)c(N=Nc2ccc(Cl)cc2)s1	11.2	-1.5	92.7*	3.1
CC[C@]12c3[nH]c4ccc(OC)cc4c3CCN1C(=O)C(CC(=O)NCc1ccco1)C[C@@H]2C(=O)N1CCN(C(=O)c2ccco2)CC1 (stereo partly drawn)	nt	-0.3	nt	nt
